Reference: ChEMBL document CHEMBL1153285, “Synthesis and SAR of piperazinyl-N-phenylbenzamides as inhibitors of hepatitis C virus RNA replication in cell culture” (Bioorg Med Chem Lett, 2009)
pEC50: −log10 of the molar value. The source made the active and inactive calls. No cut-off for these calls is given here.

What follows are compounds tested on Hepacivirus hominis (assay: Inhibition of HCV NS5B deltaC55 polymerase). Conditions: not given.
Summary of the method: (§1)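 Cell-free polymerase assays used purified NS5B in its ΔC55 and ΔC21 truncated forms.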

Compound	Activity
CC(C)(C)OC(=O)N1CCN(c2ccc(C(=O)Nc3ccc(O)cc3)cc2)CC1	inactive

What follows are compounds tested on Hepacivirus hominis (assay: Inhibition of HCV NS5B deltaC21 polymerase). Conditions: not given.
Summary of the method: as §1

Compound	Activity
CC(C)(C)OC(=O)N1CCN(c2ccc(C(=O)Nc3ccc(O)cc3)cc2)CC1	inactive

The compounds below were run on Hepacivirus hominis (assay: Inhibition of helicase activity of HCV NS3/4A protease up to 10 uM). Conditions: not given.
Summary of the method: (§2)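 Cell-free assays used purified protein, either the full-length NS3-4A complex or the separate protease and helicase domains. Compound was tested at concentrations up to 10 µM.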

Compound	Activity
CC(C)(C)OC(=O)N1CCN(c2ccc(C(=O)Nc3ccc(O)cc3)cc2)CC1	inactive

What follows are compounds tested on Hepacivirus hominis (assay: Inhibition of ATPase activity of HCV NS3/4A protease up to 10 uM). Conditions: not given.
Summary of the method: as §2

Compound	Activity
CC(C)(C)OC(=O)N1CCN(c2ccc(C(=O)Nc3ccc(O)cc3)cc2)CC1	inactive

These compounds were tested on Hepatitis C virus (assay: Antiviral activity against HCV infected in human HUH7 cells assessed as inhibition of viral subgenomic RNA replication in presence of 10% fetal calf serum). Conditions: Huh-7.
Type: functional, organism-based, Hepacivirus hominis
Summary of the method: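 Replication of subgenomic HCV RNA was measured in HUH-7 replicon cells using a modified Bartenschlager procedure. Results are reported as EC50 in µM.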

Compound	pEC50
CC(C)(C)OC(=O)N1CCN(c2ccc(C(=O)Nc3cccc(Br)c3)cc2)CC1	6.24
O=C(Nc1ccc(O)cc1)c1ccc(N2CCN(C(=O)OCc3ccccc3)CC2)cc1	6.26
CC(C)(C)OC(=O)N1CCN(c2ccc(C(=O)Nc3ccc(F)cc3)cc2)CC1	< 5.00
O=C(Nc1ccc(O)cc1)c1ccc(N2CCN(C(=O)NCc3ccccc3)CC2)cc1	5.57
CC(C)(C)OC(=O)N1CCN(c2ccc(C(=O)Nc3ccc(C#N)cc3)cc2)CC1	5.25
O=C(Nc1ccc(O)cc1)c1ccc(N2CCN(C(=O)Oc3ccccc3)CC2)cc1	5.39
CC(=O)Nc1ccc(NC(=O)c2ccc(N3CCN(C(=O)OC(C)(C)C)CC3)cc2)cc1	< 5.00
CC(C)(C)C(=O)N1CCN(c2ccc(C(=O)Nc3ccc(O)cc3)cc2)CC1	6.11
CC(C)(C)OC(=O)N1CCC(c2ccc(C(=O)Nc3ccc(O)cc3)cc2)CC1	5.77
CC(C)(C)NC(=O)N1CCN(c2ccc(C(=O)Nc3ccc(O)cc3)cc2)CC1	6.33
CN(C(=O)c1ccc(N2CCN(C(=O)OC(C)(C)C)CC2)cc1)c1ccc(O)cc1	< 5.00
CC(C)(C)OC(=O)N1CCN(c2ccc(C(=O)N[C@H]3CC[C@H](O)CC3)cc2)CC1	< 5.00
CC(C)(C)OC(=O)N1CCN(c2ccc(C(=O)Nc3cc[n+]([O-])cc3)cc2)CC1	< 5.00
CC(C)(C)OC(=O)N1CCN(c2cccc(C(=O)Nc3ccc(O)cc3)c2)CC1	< 5.00
CC(C)(C)OC(=O)N1CCN(c2ccc(C(=O)Nc3ccccc3)cc2)CC1	< 5.00
CC(C)(C)OC(=O)N1CCN(c2ccc(C(=O)Nc3ccc(O)cc3)cc2)CC1	6.80
O=C(Nc1ccc(O)cc1)c1ccc(N2CCN(C(=O)Nc3ccccc3)CC2)cc1	4.71
CN(CCNC(=O)OC(C)(C)C)c1ccc(C(=O)Nc2ccc(O)cc2)cc1	< 5.00
CN(C)c1ccc(NC(=O)c2ccc(N3CCN(C(=O)OC(C)(C)C)CC3)cc2)cc1	< 5.00
CC(C)(C)OC(=O)C1CCN(c2ccc(C(=O)Nc3ccc(O)cc3)cc2)CC1	5.80
CCOC(=O)N1CCN(c2ccc(C(=O)Nc3ccc(O)cc3)cc2)CC1	5.02
CC(C)(C)OC(=O)N1CCN(c2ccc(C(=O)Nc3ccc(/C=C/c4ccc(O)cc4)cc3)cc2)CC1	6.85
CC(C)(C)OC(=O)N1CCN(c2ccc(C(=O)Nc3ccc(C(=O)c4ccccc4)cc3)cc2)CC1	6.16
